OX1R antag-1 = OX1R (HCRTR1) antagonists, primary screen, fluorescence, CHO/OX1R cells, Fluo-8 calcium, orexin A; inhibition, % at 5 µM; Fluo-8 calcium fluorescence; 330,000 tested, 0.43% active; Orexin/Hypocretin receptor type 1 (Homo sapiens), O43613;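 active = inhibition above its plate's threshold, mean inhibition of all tested compounds on the plate plus 3 SD, cut at about 37% in these data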;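 note: 0% = orexin A challenge wells and 100% = SB-334867-A antagonist wells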
Target sequence (O43613 whole entry, looked up): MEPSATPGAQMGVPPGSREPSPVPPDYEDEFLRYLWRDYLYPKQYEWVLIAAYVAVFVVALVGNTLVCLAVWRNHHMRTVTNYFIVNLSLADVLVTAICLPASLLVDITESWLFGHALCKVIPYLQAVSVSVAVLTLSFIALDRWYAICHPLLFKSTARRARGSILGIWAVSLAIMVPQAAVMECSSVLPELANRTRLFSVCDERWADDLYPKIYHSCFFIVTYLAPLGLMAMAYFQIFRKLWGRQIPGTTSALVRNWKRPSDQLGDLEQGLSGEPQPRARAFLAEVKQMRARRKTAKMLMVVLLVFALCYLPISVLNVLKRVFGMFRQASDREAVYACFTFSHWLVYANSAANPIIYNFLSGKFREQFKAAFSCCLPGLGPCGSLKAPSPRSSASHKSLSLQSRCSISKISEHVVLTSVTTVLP
TAAR1 ag = human TAAR1 agonists, primary screen, Fluo-8 calcium fluorescence, CHO RD-HGA16 cells | Trace amine-associated receptor 1 (Homo sapiens), Q96RJ0 | vehicle wells 0%, saturating PEA agonist 100% | activation, % at 3 µM | 360,000 tested, 0.99% active | AID 624467, 2012;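 active = activation above the mean activation of all test compounds in the run plus 3 SD, cut at about 38% in these data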
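Assay system: CHO-derived RD-HGA16 cells with stable Gα16 and human TAAR1; timing: 17-24 h seeding, 75 min 37 °C dye, 30 min RT; read-out: % activation from peak over basal fluorescence ratio, DMSO-to-PEA scaled; measured by: kinetic Fluo-8 calcium fluorescence; benchmarks: low control DMSO, high control PEA (EC100); doses: 3 µM single concentration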
OX1R antag-2 = antagonists of human orexin 1 receptor (OX1R) | Orexin/Hypocretin receptor type 1 (Homo sapiens), O43613 | OX1R-expressing cells, FRET antagonist read-out | inhibition, % at 6.6 µM | 330,000 tested, 1.8% active | AID 485270, 2010; in the data active = inhibition mostly above about 38%, no sharp cut-off; inactive = mostly below about 40%;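 note: 0% = agonist challenge alone and 100% = reference antagonist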
CHO parental Ca = ATP-evoked calcium signal inhibitors, parental CHO, primary screen, counter-screen for OX1R antagonist project, cell-based, fluorescence, Fluo-8 calcium dye. parental CHO-K1, ATP-induced calcium, Fluo-8 fluorescence. inhibition, % at 5.6 µM. 330,000 tested, 0.63% active;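 active = inhibition above that plate's mean sample inhibition plus 3 SD, cut at about 26% in these data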;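 note: 0% = ATP-challenged DMSO wells and 100% = DMSO wells without ATP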
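Assay system: untransfected parental CHO cell line. Also added: ATP agonist challenge. Dosing: one dose, 5.6 µM nominal. Measured by: Fluo-8 fluorescence. Read-out: % inhibition. Benchmarks: ATP wells versus no-ATP DMSO wells. Repeats: no replicates.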
TAAR1 antagonist = human TAAR1 antagonists, primary screen, Fluo-8 calcium fluorescence, CHO RD-HGA16 cells; AID 624466, 2012; Trace amine-associated receptor 1 (Homo sapiens), Q96RJ0; antagonist; inhibition, % at 3 µM; 360,000 tested, 1.5% active;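 active = inhibition above a per-plate cutoff, the mean inhibition of test compounds on that plate plus 3 SD, cut at about 49% in these data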;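 note: 0% = DMSO plus EC80 beta-PEA response and 100% = DMSO alone without agonist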
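Material: RD-HGA16 CHO cells with stable hTAAR1 and Gα16; Dosing: single nominal final test compound concentration of 3 µM; Schedule: seeding 17-24 h prior, 75-min 37 °C, 30-min RT dye loading; Detection: kinetic Fluo-8 calcium fluorescence measurement; Measure: % inhibition from peak post-agonist over basal fluorescence ratio; Benchmarks: vehicle and agonist controls.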
NTR1 ag = agonists of human NTR1, primary screen, imaging, U2OS cells, beta-arrestin-GFP, high content; Neurotensin receptor type 1 (Homo sapiens), P30989; NTR1-U2OS beta-arrestin-GFP spot imaging, agonist mode; activation, % at 20 µM; 330,000 tested, 0.17% active; AID 493036, 2011;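 active = activation at or above 40% of the spot to cytoplasm intensity ratio, with at least 20 cells analyzed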;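 note: 0% = DMSO without peptide and 100% = 100 nM NTR1 peptide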
NTR1 ag confirm = NTR1 agonists, single-dose retest, confirmation, imaging, U2OS cells, beta-arrestin-GFP, single concentration. NTR1-U2OS beta-arrestin-GFP translocation imaging. AID 504550, 2011. activation, % at 20 µM. shares compounds with NTR1 ag. 480 tested, 38% active;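 active = mean activation at 20 µM of at least 40%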;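 note: 0% = DMSO without peptide and 100% = 100 nM NTR1 peptide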
TAAR1 nonsel count = nonselective antagonists in TAAR1 counter-screen cells, counter-screen for hTAAR1 antagonist project, cell-based, fluorescence, calcium; shares compounds with TAAR1 antagonist; counterscreen cell line, antagonist mode; inhibition, % at 3 µM; 2,400 tested, 77% active; AID 651780, 2012; in the data active = inhibition above about 22%;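 note: CHO-Ga16 host cells stimulated with ATP at an EC80 level; 0% = agonist EC80 plus vehicle and 100% = vehicle without agonist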
TAAR1 antag conf = human TAAR1 antagonists, retest of hits, confirmation, cell-based, fluorescence; 2,400 tested, 40% active; AID 651785, 2012; TAAR1-expressing cells, fluorescence antagonist read-out; inhibition, % at 3 µM; shares compounds with TAAR1 antagonist; in the data active = inhibition above about 49%;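 note: CHO-Ga16 host cells challenged with agonist PEA near its EC80; 0% = agonist at EC80 plus vehicle and 100% = vehicle with no agonist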
Ga16 ag counter = calcium activation in Ga16-expressing cells, counter-screen for TAAR1 antagonist project, cell-based, fluorescence | AID 651953, 2012 | 2,400 tested, 18% active | agonist counterscreen | shares compounds with TAAR1 antagonist | activation, % at 3 µM; in the data active = activation above about 12%;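 note: 0% = vehicle wells and 100% = saturating stimulus response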
TAAR1 ag counter = TAAR1 activation by candidate antagonists – cell-based, fluorescence, counter-screen for TAAR1 antagonist project. shares compounds with TAAR1 antagonist. hTAAR1 cell line, agonist mode. activation, % at 3 µM. 2,400 tested, 2% active; in the data active = activation above about 37%;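 note: CHO cells stably expressing TAAR1 with calcium dye readout; 0% = DMSO vehicle and 100% = full agonist response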
* = called active by the depositor. Compounds with a hit are over-represented: about 4% of the library has one in this group of screens.

`Cc1cc(N2CCNC[C@@H]2C)ccc1N1CCN[C@H](C)C1` gave TAAR1 ag 1.4 and TAAR1 antagonist -8.2.
For COC(=O)C[C@]1(C(=O)OC)CN(C#N)N(c2ccc(Cl)cc2)C12c1ccccc1-c1ccccc12 the results were OX1R antag-1 -8.1, TAAR1 ag 7.2, OX1R antag-2 -4.8, CHO parental Ca -10.6, TAAR1 antagonist -9.0, NTR1 ag 41.3* and NTR1 ag confirm 62.2*.
COC(=O)[C@@H]1[C@@H](C(=O)OC)C2(c3ccccc3-c3ccccc32)N(c2ccc(Cl)cc2)N1C#N was read as OX1R antag-1 -23.2, TAAR1 ag 9.9, OX1R antag-2 11.9, CHO parental Ca -14.9, TAAR1 antagonist 15.1 and NTR1 ag 35.3.
For CC(C)C12CN3CCN(CC(C3)/C1=N\O)C2 the results were OX1R antag-1 -18.3, TAAR1 ag -3.0, OX1R antag-2 13.2, CHO parental Ca -9.8, TAAR1 antagonist 107.7*, NTR1 ag -1.2, TAAR1 nonsel count 4.8, TAAR1 antag conf 9.7, Ga16 ag counter -0.5 and TAAR1 ag counter 0.4.
For CC(C)CCNC(=O)c1c(N)n(CC2CCCO2)c2nc3ccccc3nc12 (stereo not drawn) the results were OX1R antag-1 -38.1, TAAR1 ag 5.0, OX1R antag-2 7.5, CHO parental Ca -22.0, TAAR1 antagonist -4.5, NTR1 ag 42.7* and NTR1 ag confirm 30.4.
`O=c1c(C=NCc2cccs2)c(O)n(C2CCCCC2)c(=O)n1C1CCCCC1` gave OX1R antag-1 -12.3, TAAR1 ag -2.6, OX1R antag-2 11.4, CHO parental Ca -15.4, TAAR1 antagonist -2.3 and NTR1 ag 30.2.
Screening O=C1NC(=O)C(=Cc2ccc(SC3CCCCC3)o2)C(=O)N1 returned OX1R antag-1 -9.2, TAAR1 ag 30.1, OX1R antag-2 20.6, CHO parental Ca 1.1, TAAR1 antagonist 59.4*, NTR1 ag 50.2* and NTR1 ag confirm 67.6*.
CC(C)CC12CN3CCN(CC(C3)/C1=N/O)C2 was read as OX1R antag-1 13.8, TAAR1 ag 3.5, OX1R antag-2 12.0, CHO parental Ca -1.1, TAAR1 antagonist -4.5 and NTR1 ag -3.0.
Screening Cc1cc(C(=O)OCC(=O)Nc2ccc(F)cc2F)c(C)n1C1CC1 returned OX1R antag-1 -19.3, TAAR1 ag -2.4, OX1R antag-2 -0.3, CHO parental Ca -13.4, TAAR1 antagonist -11.6 and NTR1 ag -2.1.
